Measurements as given in paper PMC6733178 (ACS Omega, 2019).
In brackets after ≈: the same amount, converted by molar mass.

Assays:
[1] = tested on: S. aureus ATCC 25923 (Sa); test: MIC, broth microdilution with resazurin; format: cell-based, Staphylococcus aureus; settings: for MIC: Staphylococcus aureus, ATCC25923, read-out: MIC Values Sa
Procedure, shortened: (§1)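 CLSI broth microdilution. Strains were grown overnight at 35 °C on TSA or TSA with 5% sheep blood. Colonies were suspended in 0.9% saline to 0.5 McFarland, then diluted 1:100 in Mueller Hinton broth (about 1 × 10^6 CFU/mL). Test compound (2 mg/mL DMSO stock) was serially diluted 1:2 from 50 µg/mL final. Resazurin was added at 8 µg/mL final, and plates were incubated 35 °C for 20–24 h and read visually. MIC is the lowest concentration without the resazurin colour change. Each plate carried untreated, DMSO and antibiotic controls.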

[2] = tested on: human embryonic kidney (HEK293) cell line; test: In vitro cytotoxicity, resazurin viability; format: cell-based; settings: HEK293, 24 h incubation
Procedure, shortened: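 HEK293 cells were counted and seeded at 4000 per well. Test compound was serially diluted from 50 µg/mL, added in triplicate, and incubated 24 h. Resazurin (5%) was then added, and plates were incubated 4 and 6 h before reading. Viability was read as fluorescence at 544 nm excitation and 590 nm emission.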

[3] = tested on: S. aureus BAA-2312 (Sa12); test: MIC, broth microdilution with resazurin; format: cell-based, Staphylococcus aureus; settings: for MIC: Staphylococcus aureus, BAA2312, read-out: MIC Values Sa12
Procedure, shortened: as §1

[4] = tested on: S. aureus ATCC 700699 (Sa99); test: MIC, broth microdilution with resazurin; format: cell-based, Staphylococcus aureus; settings: for MIC: Staphylococcus aureus, ATCC700699, read-out: MIC Values Sa99
Procedure, shortened: as §1

[5] = tested on: S. aureus ATCC 33592 (Sa92); test: MIC, broth microdilution with resazurin; format: cell-based, Staphylococcus aureus; settings: for MIC: Staphylococcus aureus, ATCC33592, read-out: MIC Values Sa92
Procedure, shortened: as §1

[6] = tested on: S. epidermidis 700296 (Se); test: MIC, broth microdilution with resazurin; format: cell-based; settings: for MIC: Staphylococcus epidermidis, read-out: MIC Values Se
[7] = tested on: B. subtilis ATCC 6623 (Bs); test: MIC, broth microdilution with resazurin; format: cell-based; settings: NA = No Activity
[8] = tested on: A. baumannii ATCC BAA-1605 (Ab05); test: MIC, broth microdilution with resazurin; format: cell-based, Acinetobacter baumannii; settings: NA = No Activity
Procedure, shortened: as §1

[9] = tested on: A. baumannii ATCC 747 (Ab47); test: MIC, broth microdilution with resazurin; format: cell-based, Acinetobacter baumannii
Procedure, shortened: as §1

[10] = tested on: A. baumannii ATCC 19606 (Type Strain, AB06); test: MIC, broth microdilution with resazurin; format: cell-based, Acinetobacter baumannii
Procedure, shortened: as §1

[11] = tested on: S. aureus ATCC 33591 (Sa91); test: MIC, broth microdilution with resazurin; format: cell-based, Staphylococcus aureus; settings: for MIC: Staphylococcus aureus, ATCC33591, read-out: MIC Values Sa91
Procedure, shortened: as §1

A. baumannii ATCC 19606 = test: SYTO-9/propidium iodide; format: cell-based, Acinetobacter baumannii; settings: compared with positive control Colistin 6.25 μg/mL
[12] = tested on: tested Gram-positive strains (S. aureus incl. MRSA, S. epidermidis, B. subtilis); test: MIC summarised in the text over the tested Gram-positive strains; format: cell-based
[13] = tested on: three strains of A. baumannii; test: MIC summarised in the text over the three A. baumannii strains; format: cell-based, Acinetobacter baumannii
Procedure, shortened: as §1

[14] = antibiotic-resistant strain, NA = No Activity

Row | Compound | MIC [1] [µg/mL] | IC50 [2] | MIC [3] [µg/mL] | MIC [4] [µg/mL] | MIC [5] [µg/mL] | MIC [11] [µg/mL] | MIC [6] [µg/mL] | also measured
1 | O=C(O)c1ccc(-n2cc(/C=N/N(c3ccccc3)c3ccccc3)c(-c3ccc(F)cc3)n2)cc1 [Compound 23, 4-[4-[(E)-(Diphenylhydrazono)methyl]-3-(4-fluorophenyl)pyrazol-1-yl]benzoic Acid] | 1.56 (≈ 3.27 µM) | High IC50 values | 3.12 (≈ 6.56 µM) | 1.56 (≈ 3.27 µM) | 0.78 (≈ 1.64 µM) | – | – | MIC Values Se ([6]; NA = No Activity): no activity; MIC Values Bs ([7]; Table 2): 1.56 µg/mL (≈ 3.27 µM)
2 | Colistin [reference compound] | – | – | – | – | – | – | – | MIC Ab05 [8]: 3.125 µg/mL; MIC Ab47 ([9]; NA = No Activity): 1.56 µg/mL; MIC Ab06 ([10]; NA = No Activity): 3.125 µg/mL
3 | O=C(O)c1ccc(-n2cc(/C=N/Nc3ccc(Cl)cc3Cl)c(-c3cccc(F)c3)n2)cc1 [Compound 12, 4-[4-[(E)-[(2,4-Dichlorophenyl)hydrazono]methyl]-3-(3-fluorophenyl)pyrazol-1-yl]benzoic Acid] | 3.12 (≈ 6.66 µM) | High IC50 values | 3.12 (≈ 6.66 µM) | 0.78 (≈ 1.66 µM) | 0.39 (≈ 0.831 µM) | 3.12 (≈ 6.66 µM) | 3.12 (≈ 6.66 µM) | –
4 | CN1CCN(/N=C/c2cn(-c3ccc(C(=O)O)cc3)nc2-c2cccc(F)c2)CC1 [Compound 21, 4-[3-(3-Fluorophenyl)-4-[(E)-(4-methylpiperazin-1-yl)iminomethyl]pyrazol-1-yl]benzoic Acid] | – | – | – | – | – | – | – | membrane disruption ability (ratio of PI to SYTO-9 signals) (A. baumannii ATCC 19606): better membrane disruption ability than the positive control; activity against the tested strains (in words) [12]: completely ceased the activity
5 | CN(/N=C/c1cn(-c2ccc(C(=O)O)cc2)nc1-c1ccc(F)cc1)c1ccccc1 [Compound 22, 4-[3-(4-Fluorophenyl)-4-[(E)-[methyl(phenyl)hydrazono]methyl]pyrazol-1-yl]benzoic Acid] | 12.5 (≈ 30.2 µM) | – | – | 12.5 (≈ 30.2 µM) | 6.25 (≈ 15.1 µM) | 12.5 (≈ 30.2 µM) | 12.5 (≈ 30.2 µM) | membrane disruption ability (ratio of PI to SYTO-9 signals) (A. baumannii ATCC 19606): better membrane disruption ability than the positive control; activity against the tested strains (in words) [12]: moderate activity
6 | 4-[4-[(2,2-Dibenzylhydrazino)methyl]-3-(3-fluorophenyl)pyrazol-1-yl]benzoic Acid [Compound 7] | – | – | – | – | – | – | – | MIC Values Sa ([1]; antibiotic susceptible strain, NA = No Activity): 12.5 µg/mL; MIC Values Sa12 [3, 14]: 6.25 µg/mL; MIC Values Sa99 [4, 14]: 3.125 µg/mL; MIC Values Sa92 [5, 14]: 3.125 µg/mL; MIC Values Sa91 [11, 14]: 6.25 µg/mL; MIC Values Bs [7]: 1.56 µg/mL
7 | O=C(O)c1ccc(-n2cc(/C=N/Nc3cccc(Br)c3)c(-c3cccc(F)c3)n2)cc1 [Compound 9, 4-[4-[(E)-[(3-Bromophenyl)hydrazono]methyl]-3-(3-fluorophenyl)pyrazol-1-yl]benzoic Acid] | 12.5 (≈ 26.1 µM) | – | 12.5 (≈ 26.1 µM) | 3.12 (≈ 6.52 µM) | 6.25 (≈ 13 µM) | 12.5 (≈ 26.1 µM) | 12.5 (≈ 26.1 µM) | MIC ([9]; Acinetobacter baumannii, ATCC747, read-out: MIC Ab47): 12.5 µg/mL (≈ 26.1 µM); MIC ([10]; Acinetobacter baumannii, ATCC19606, read-out: MIC Ab06): 6.25 µg/mL (≈ 13 µM); activity against A. baumannii strains (in words) [13]: moderate activity
8 | O=C(O)c1ccc(-n2cc(/C=N/N(c3ccccc3)c3ccccc3)c(-c3cccc(F)c3)n2)cc1 [Compound 5, 4-[4-[(E)-(Diphenylhydrazono)methyl]-3-(3-fluorophenyl)pyrazol-1-yl]benzoic Acid] | 3.12 (≈ 6.56 µM) | High IC50 values | 3.12 (≈ 6.56 µM) | 1.56 (≈ 3.27 µM) | 0.78 (≈ 1.64 µM) | 3.12 (≈ 6.56 µM) | 3.12 (≈ 6.56 µM) | –
